# High-throughput results deposited in PubChem BioAssay by The Scripps Research Institute Molecular Screening Center.
# pPAFAH inh: inhibitors of human plasma PAF acetylhydrolase (pPAFAH). inhibition, % at 3.39 µM. AID 463082. hit rate 1.5% among 330,000. Q13093. recombinant pPAFAH, FP-rhodamine probe fluorescence polarization;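 active = inhibition above the mean inhibition across the screen plus 3 SD, cut at about 25% in these data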;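 note: inhibitors block binding of the rhodamine activity-based probe so polarization drops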
# ASAP1 GAP inh: blocks human ASAP1-stimulated Arf1 GTP hydrolysis | inhibition, % at 16.5 µM | hit rate 0.19% among 360,000 | Q9ULH1 | GDP FP detection; in the data active = inhibition above about 25%
# PAFAH1B2 inh: blocks human PAF acetylhydrolase 1b catalytic subunit 2; P68402; recombinant PAFAH1B2, FP-rhodamine activity probe, fluorescence polarization; inhibition, % at 3.39 µM; hit rate 1.2% among 340,000;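 active = inhibition above the mean of all tested compounds plus 3 SD, cut at about 24% in these data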
# ARFGAP1 inhibitor: inhibits rat ARF GTPase activating protein 1; AID 651572; Q62848; inhibition, % at 16.5 µM; Arfgap1-stimulated ARF1 GTP hydrolysis, GDP FP detection; hit rate 0.26% among 360,000;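 active = inhibition above a per-plate limit, mean inhibition of low control wells plus 3 SD, cut at about 25% in these data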
#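 Assay system: purified rat His6-Arfgap1 residues 1-136 (GAP domain); Reagent: human Δ17 ARF1 bound to GTP; Dosing: 16.5 µM single point, 1.26% DMSO; Times: GTP hydrolysis reaction 2 h at 25 °C; Signal: FP, GDP Alexa 633 tracer displaced from anti-GDP antibody, 620/688 nm; Measure: % inhibition from polarization.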
# PAFAH2 inh: inhibitors of human PAFAH2; recombinant PAFAH2, FP-rhodamine activity probe, fluorescence polarization; AID 492956; inhibition, % at 3.39 µM; Q99487; hit rate 0.99% among 340,000;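 active = inhibition above the mean over all tested compounds plus 3 SD, cut at about 30% in these data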;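 note: inhibitors block probe labeling of enzyme so polarization drops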
# PAFAH1B3 FP inh: inhibitors of human PAFAH1B3 | hit rate 0.28% among 340,000 | recombinant PAFAH1B3, FP-rhodamine probe, fluorescence polarization | Q15102 | inhibition, % at 3.39 µM | AID 492972;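 active = inhibition above the screen-wide average of all tested compounds plus 3 SD, cut at about 25% in these data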
# ARFGAP1 inh conf: confirmation of rat ARFGAP1 inhibitors | hit rate 30% among 890 | AID 651608 | shares compounds with ARFGAP1 inhibitor | inhibition, % at 16.5 µM | ARFGAP1-stimulated ARF1 GTP hydrolysis, GDP tracer FP;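 active = average inhibition over triplicates above the hit cutoff set in the earlier primary screen, cut at about 25% in these data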
# Hits are given with their value; n = inactive; x = not tested or not shown. An excerpt weighted towards active compounds, which were near 2.7% of everything screened.
SMILES,pPAFAH inh,ASAP1 GAP inh,PAFAH1B2 inh,ARFGAP1 inhibitor,PAFAH2 inh,PAFAH1B3 FP inh,ARFGAP1 inh conf
C=CCN1CC(COCc2ccccc2)OCCS1(=O)=O (stereo not drawn),x,n,x,n,x,x,x
CC(C)[C@H](NC(=O)c1ccccc1)C(=O)OCC(=O)Nc1ncc(Cl)cc1Cl,n,n,n,n,n,n,x
CC(C)NC(=O)Cn1c(SCC(=O)N2c3ccccc3CC2C)nc2ccccc21 (stereo not drawn),n,n,n,30.7,n,n,n
CC(=O)Nc1ccc(N2C(=O)CC(N3CCSCC3)C2=O)cc1 (stereo not drawn),n,n,n,25,n,n,n
C[C@@H]1CCCCO[C@@H](CN(C)S(=O)(=O)c2ccc(Cl)cc2)[C@@H](C)CN([C@H](C)CO)C(=O)c2cc(N(C)C)ccc2O1,x,n,x,n,x,x,x
C[C@@H]1CN(S(=O)(=O)C(C)(C)C)[C@H](CCO)/C1=C\CCO,x,n,x,n,x,x,x
NC(=O)c1ccc[n+]([C@H]2O[C@@H](COP(=O)([O-])OP(=O)(O)OC[C@H]3O[C@@H](n4cnc5c(N)ncnc54)[C@H](O)[C@@H]3O)[C@H](O)[C@@H]2O)c1,n,x,n,x,n,n,x
Cc1ccc2[nH]c(O)c(N=Nc3ccccc3[N+](=O)[O-])c2c1,x,n,n,n,n,n,x
COc1ccc(-c2cc(NC=O)c3ncc(-c4cccc(C(=O)NCCN(C)C)c4)n3c2)cc1,x,n,x,27.4,x,x,26.6
COc1ccc(-c2nc(CS(=O)(=O)CC(=O)Nc3cccc(C(C)=O)c3)c(C)o2)cc1,n,n,n,26.5,n,n,n
CCOc1ccc(/C=N/NC(=O)c2cc3c(OC)cc(OC)cc3[nH]2)cc1OC,n,n,n,26,n,n,47
CCOC(=O)C1=C(C(=O)OCC)C2N(Cc3ccc(C(F)(F)F)cc3)c3ccccc3[C@@]23C[C@@H](C(=O)OC)N(S(=O)(=O)c2cccs2)C3=N1 (stereo partly drawn),x,n,x,n,x,x,x
